Converted amounts (≈) assume the structure as drawn. The source made the active and inactive calls. The rule behind the calls is not given here.
What was measured:
Staphylococcus aureus [1] = experiment: Antibacterial activity against Staphylococcus aureus RN 4220 after 20 hrs by twofold serial dilution technique; type: functional; settings: RN 4220, 20 h
In short: (§1)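 Inoculum was 10⁵ CFU/mL. MIC was read after 20 h at 37 °C. The MRSA and QRSA strains were multidrug-resistant clinical isolates. Oxacillin and norfloxacin served as positive controls.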

Staphylococcus aureus [2] = experiment: Antibacterial activity against Staphylococcus aureus KCTC 503 after 20 hrs by twofold serial dilution technique; type: functional; settings: KCTC 503, 20 h; in short: as §1
Staphylococcus aureus [3] = experiment: Antibacterial activity against Staphylococcus aureus KCTC 209 after 20 hrs by twofold serial dilution technique; type: functional; settings: KCTC 209, 20 h; in short: as §1
Streptococcus mutans [4] = experiment: Antibacterial activity against Streptococcus mutans KCTC 3065 after 20 hrs by twofold serial dilution technique; type: functional; settings: KCTC 3065, 20 h
In short: (§2)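 Inoculum was 10⁵ CFU/mL, and MIC was read after incubation at 37 °C for 20 h. Oxacillin and norfloxacin were the positive controls.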

Streptococcus mutans [5] = experiment: Antibacterial activity against Streptococcus mutans KCTC 3289 after 20 hrs by twofold serial dilution technique; type: functional; settings: KCTC 3289, 20 h; in short: as §2
Escherichia coli [6] = experiment: Antibacterial activity against Escherichia coli 1924 after 20 hrs by twofold serial dilution technique; type: functional; settings: Escherichia coli, 1924, 20 h; in short: as §1
Escherichia coli [7] = experiment: Antibacterial activity against Escherichia coli 1356 after 20 hrs by twofold serial dilution technique; type: functional; settings: Escherichia coli, 1356, 20 h; in short: as §1
Staphylococcus aureus [8] = experiment: Antibacterial activity against Staphylococcus aureus MRSA CCARM 3167 after 20 hrs by twofold serial dilution technique; type: functional; settings: MRSA CCARM 3167, 20 h; in short: as §1
Staphylococcus aureus [9] = experiment: Antibacterial activity against Staphylococcus aureus MRSA CCARM 3506 after 20 hrs by twofold serial dilution technique; type: functional; settings: MRSA CCARM 3506, 20 h; in short: as §1
Staphylococcus aureus [10] = experiment: Antibacterial activity against Staphylococcus aureus QRSA CCARM 3505 after 20 hrs by twofold serial dilution technique; type: functional; settings: QRSA CCARM 3505, 20 h; in short: as §1
Staphylococcus aureus [11] = experiment: Antibacterial activity against Staphylococcus aureus QRSA CCARM 3519 after 20 hrs by twofold serial dilution technique; type: functional; settings: QRSA CCARM 3519, 20 h; in short: as §1
Escherichia coli [12] = experiment: Antibacterial activity against Escherichia coli 1356 at 64 ug/ml; type: functional, organism-based
Escherichia coli [13] = experiment: Antibacterial activity against Escherichia coli 1924 at 64 ug/ml; type: functional, organism-based

Row | Structure (SMILES) | MIC (Staphylococcus aureus [1]) [µg/mL] | MIC (Staphylococcus aureus [2]) [µg/mL] | MIC (Staphylococcus aureus [3]) [µg/mL] | MIC (Streptococcus mutans [4]) [µg/mL] | MIC (Streptococcus mutans [5]) [µg/mL] | MIC (Escherichia coli [6]) [µg/mL] | MIC (Escherichia coli [7]) [µg/mL] | MIC (Staphylococcus aureus [8]) [µg/mL] | MIC (Staphylococcus aureus [9]) [µg/mL] | MIC (Staphylococcus aureus [10]) [µg/mL] | MIC (Staphylococcus aureus [11]) [µg/mL] | Activity (Escherichia coli [12]) | Activity (Escherichia coli [13])
1 | O=C(O)CN1C(=O)/C(=C\c2ccc(/C=C/C(=O)c3ccc([N+](=O)[O-])cc3)cc2)SC1=S | 4 (≈ 8.8 µM) | 4 (≈ 8.8 µM) | 4 (≈ 8.8 µM) | 8 (≈ 17.6 µM) | 8 (≈ 17.6 µM) | > 64 | > 64 | 4 (≈ 8.8 µM) | 4 (≈ 8.8 µM) | 4 (≈ 8.8 µM) | 4 (≈ 8.8 µM) | inactive | inactive
2 | O=C(O)CN1C(=O)/C(=C\c2ccc(/C=C/C(=O)c3ccc(Cl)cc3Cl)cc2)SC1=S | 2 (≈ 4.18 µM) | 2 (≈ 4.18 µM) | 2 (≈ 4.18 µM) | 2 (≈ 4.18 µM) | 2 (≈ 4.18 µM) | > 64 | > 64 | 2 (≈ 4.18 µM) | 2 (≈ 4.18 µM) | 2 (≈ 4.18 µM) | 2 (≈ 4.18 µM) | inactive | inactive
3 | O=Cc1ccc(/C=C/C(=O)c2ccc(Cl)cc2Cl)cc1 | 64 (≈ 210 µM) | 64 (≈ 210 µM) | 64 (≈ 210 µM) | > 64 | > 64 | > 64 | > 64 | – | – | – | – | inactive | inactive
4 | COc1cccc(C(=O)/C=C/c2ccc(/C=C3/SC(=S)N(CC(=O)O)C3=O)cc2)c1 | 8 (≈ 18.2 µM) | 8 (≈ 18.2 µM) | 8 (≈ 18.2 µM) | 8 (≈ 18.2 µM) | 8 (≈ 18.2 µM) | > 64 | > 64 | 8 (≈ 18.2 µM) | 8 (≈ 18.2 µM) | 8 (≈ 18.2 µM) | 8 (≈ 18.2 µM) | inactive | inactive
5 | O=C(O)CN1C(=O)/C(=C\c2ccc(/C=C/C(=O)c3ccc(Cl)cc3)cc2)SC1=S | 4 (≈ 9.01 µM) | 4 (≈ 9.01 µM) | 4 (≈ 9.01 µM) | 4 (≈ 9.01 µM) | 4 (≈ 9.01 µM) | > 64 | > 64 | 4 (≈ 9.01 µM) | 4 (≈ 9.01 µM) | 4 (≈ 9.01 µM) | 4 (≈ 9.01 µM) | inactive | inactive
6 | O=C(O)CN1C(=O)/C(=C\c2ccc(/C=C/C(=O)c3cccc(Cl)c3)cc2)SC1=S | 64 (≈ 144 µM) | 64 (≈ 144 µM) | 64 (≈ 144 µM) | 64 (≈ 144 µM) | 64 (≈ 144 µM) | > 64 | > 64 | – | – | – | – | inactive | inactive
7 | O=C(O)CN1C(=O)/C(=C\c2ccc(/C=C/C(=O)c3cccc(F)c3)cc2)SC1=S | 64 (≈ 150 µM) | 64 (≈ 150 µM) | 64 (≈ 150 µM) | 64 (≈ 150 µM) | 64 (≈ 150 µM) | > 64 | > 64 | – | – | – | – | inactive | inactive
8 | CCn1cc(C(=O)O)c(=O)c2cc(F)c(N3CCNCC3)cc21 [NORFLOXACIN] | 2 (≈ 6.26 µM) | 2 (≈ 6.26 µM) | 4 (≈ 12.5 µM) | 1 (≈ 3.13 µM) | 1 (≈ 3.13 µM) | 16 (≈ 50.1 µM) | 16 (≈ 50.1 µM) | 8 (≈ 25.1 µM) | 4 (≈ 12.5 µM) | > 64 | > 64 | – | –
9 | O=C(O)CN1C(=O)/C(=C\c2ccc(/C=C/C(=O)c3ccccc3)cc2)SC1=S | 32 (≈ 78.1 µM) | 32 (≈ 78.1 µM) | 32 (≈ 78.1 µM) | 64 (≈ 156 µM) | 64 (≈ 156 µM) | > 64 | > 64 | – | – | – | – | inactive | inactive
10 | Cc1onc(-c2ccccc2)c1C(=O)N[C@@H]1C(=O)N2[C@@H]1SC(C)(C)[C@@H]2C(=O)O [OXACILLIN] | 1 (≈ 2.49 µM) | 1 (≈ 2.49 µM) | 1 (≈ 2.49 µM) | 1 (≈ 2.49 µM) | 1 (≈ 2.49 µM) | > 64 | > 64 | > 64 | > 64 | 1 (≈ 2.49 µM) | 1 (≈ 2.49 µM) | – | –
11 | Cc1ccc(C(=O)/C=C/c2ccc(/C=C3/SC(=S)N(CC(=O)O)C3=O)cc2)cc1 | 64 (≈ 151 µM) | 64 (≈ 151 µM) | 64 (≈ 151 µM) | 64 (≈ 151 µM) | 64 (≈ 151 µM) | > 64 | > 64 | – | – | – | – | inactive | inactive
12 | Cc1ccc(C(=O)/C=C/c2ccc(/C=C3/SC(=S)N(CC(=O)O)C3=O)cc2)c(C)c1 | 4 (≈ 9.14 µM) | 4 (≈ 9.14 µM) | 4 (≈ 9.14 µM) | 4 (≈ 9.14 µM) | 8 (≈ 18.3 µM) | > 64 | > 64 | 4 (≈ 9.14 µM) | 4 (≈ 9.14 µM) | 4 (≈ 9.14 µM) | 4 (≈ 9.14 µM) | inactive | inactive
13 | O=C(O)CN1C(=O)/C(=C\c2ccc(/C=C/C(=O)c3cccc(Br)c3)cc2)SC1=S | 8 (≈ 16.4 µM) | 8 (≈ 16.4 µM) | 8 (≈ 16.4 µM) | 8 (≈ 16.4 µM) | 8 (≈ 16.4 µM) | > 64 | > 64 | 8 (≈ 16.4 µM) | 8 (≈ 16.4 µM) | 8 (≈ 16.4 µM) | 8 (≈ 16.4 µM) | inactive | inactive
14 | COc1ccc(C(=O)/C=C/c2ccc(/C=C3/SC(=S)N(CC(=O)O)C3=O)cc2)cc1 | 64 (≈ 146 µM) | 64 (≈ 146 µM) | 64 (≈ 146 µM) | 64 (≈ 146 µM) | 64 (≈ 146 µM) | > 64 | > 64 | – | – | – | – | inactive | inactive
15 | COCOc1cccc(C(=O)/C=C/c2ccc(/C=C3/SC(=S)N(CC(=O)O)C3=O)cc2)c1 | > 64 | > 64 | > 64 | > 64 | > 64 | > 64 | > 64 | – | – | – | – | inactive | inactive
16 | COCOc1ccc(C(=O)/C=C/c2ccc(/C=C3/SC(=S)N(CC(=O)O)C3=O)cc2)cc1 | > 64 | > 64 | > 64 | > 64 | > 64 | > 64 | > 64 | – | – | – | – | inactive | inactive
17 | CC(=O)Nc1ccc(C(=O)/C=C/c2ccc(/C=C3/SC(=S)N(CC(=O)O)C3=O)cc2)cc1 | > 64 | > 64 | > 64 | > 64 | > 64 | > 64 | > 64 | – | – | – | – | inactive | inactive
